According to ChEMBL document CHEMBL1156920, “Structural analogues of schweinfurthin F: probing the steric, electronic, and hydrophobic properties of the D-ring substructure” (Bioorg Med Chem, 2010):

Tests used:
[1] = system: SF-539; experiment: Growth inhibition of human SF539 cells; type: functional
[2] = system: SK-MEL-2; experiment: Growth inhibition of human SK-MEL-2 cells; type: functional
[3] = system: M14; experiment: Growth inhibition of human M14 cells; type: functional
[4] = system: HCC 2998; experiment: Growth inhibition of human HCC2998 cells; type: functional
[5] = system: HCT-116; experiment: Growth inhibition of human HCT116 cells; type: functional
[6] = system: RXF 393; experiment: Growth inhibition of human RXF393 cells; type: functional
[7] = system: UACC-62; experiment: Growth inhibition of human UACC62 cells; type: functional
[8] = Growth inhibition of human […] cells; type: functional
[9] = system: OVCAR-4; experiment: Growth inhibition of human OVCAR4 cells; type: functional
[10] = system: OVCAR-3; experiment: Growth inhibition of human OVCAR-3 cells; type: functional
[11] = system: K562; experiment: Growth inhibition of human K562 cells; type: functional
[12] = system: PC-3; experiment: Growth inhibition of human PC3 cells; type: functional
[13] = system: SF-295; experiment: Cytotoxicity against human SF295 cells after 44 hrs by MTT assay; type: functional, cell-based; details: SF-295, 44 h
Procedure, shortened: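 SF-295 cells cultured in RPMI 1640 and A549 cells in F-12, each with 10% FBS, penicillin–streptomycin, amphotericin B and L-glutamine, at 37 °C in 5% CO2. Cells were grown to 60% confluency, then treated for 44 h. Medium was replaced with medium containing 0.06 mg/mL MTT (phenol red-free RPMI for SF-295) for 4 h. Acid/Triton/isopropanol stop solution was added, plates incubated overnight at 37 °C, OD read at 540 and 650 nm, and EC50 calculated.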

[14] = system: MCF7; experiment: Growth inhibition of human MCF7 cells; type: functional
[15] = system: HOP-92; experiment: Growth inhibition of human HOP92 cells; type: functional
[16] = system: SR; experiment: Growth inhibition of human SR cells; type: functional
[17] = system: 786-0; experiment: Growth inhibition of human 786-0 cells; type: functional
[18] = system: IGROV-1; experiment: Growth inhibition of human IGROV1 cells; type: functional
[19] = system: NCI-H460; experiment: Growth inhibition of human NCI-H460 cells; type: functional
[20] = system: SK-OV-3; experiment: Growth inhibition of human SKOV3 cells; type: functional
[21] = system: SF-268; experiment: Growth inhibition of human SF268 cells; type: functional
[22] = system: BT-549; experiment: Growth inhibition of human BT549 cells; type: functional
[23] = system: NCI-H226; experiment: Growth inhibition of human NCI-H226 cells; type: functional
[24] = system: MDA-MB-468; experiment: Growth inhibition of human MDA-MB-468 cells; type: functional
[25] = system: HT-29; experiment: Growth inhibition of human HT-29 cells; type: functional
[26] = system: DU-145; experiment: Growth inhibition of human DU145 cells; type: functional
[27] = system: A498; experiment: Growth inhibition of human A498 cells; type: functional
[28] = system: CCRF-CEM; experiment: Growth inhibition of human CCRF-CEM cells; type: functional
[29] = system: HL-60(TB); experiment: Growth inhibition of human HL-60(TB) cells; type: functional
[30] = system: UO-31; experiment: Growth inhibition of human UO31 cells; type: functional
[31] = system: UACC-257; experiment: Growth inhibition of human UACC257 cells; type: functional
[32] = system: TK-10; experiment: Growth inhibition of human TK10 cells; type: functional
[33] = system: HCT-15; experiment: Growth inhibition of human HCT15 cells; type: functional
[34] = Cytotoxicity against human NCI60 cells; type: functional
[35] = system: HOP-62; experiment: Growth inhibition of human HOP62 cells; type: functional
[36] = system: ACHN; experiment: Growth inhibition of human ACHN cells; type: functional
[37] = system: KM12; experiment: Growth inhibition of human KM12 cells; type: functional
[38] = system: U-251; experiment: Growth inhibition of human U251 cells; type: functional
[39] = system: OVCAR-5; experiment: Growth inhibition of human OVCAR5 cells; type: functional
[40] = system: NCI-H322M; experiment: Growth inhibition of human NCI-H322M cells; type: functional
[41] = system: CAKI-1; experiment: Growth inhibition of human Caki1 cells; type: functional
[42] = system: MDA-MB-435; experiment: Growth inhibition of human MDA-MB-435 cells; type: functional
[43] = read-out: pLC50 (the source's name) (converted)

## COc1cc(/C=C/c2cc(O)c(CCC(C)C)c(O)c2)cc2c1O[C@]1(C)CC[C@@H](O)C(C)(C)[C@H]1C2
[1]
  GI50: 0.0288 µM
  LC50: 2.69 µM
[1]; read-out: pTGI (converted)
  TGI: 0.295 µM
[2]
  GI50: 4.47 µM
[2]; read-out: pTGI (converted)
  TGI: 33.1 µM
[3]
  GI50: 0.245 µM
[3]; [43]
  CC50: 30.9 µM
[3]; read-out: pTGI (converted)
  TGI: 0.24 µM
[4]
  GI50: 0.794 µM
  LC50: 38 µM
[4]; read-out: pTGI (converted)
  TGI: 10.5 µM
[5]
  GI50: 0.0468 µM
[5]; [43]
  CC50: 47.9 µM
[5]; read-out: pTGI (converted)
  TGI: 8.13 µM
[6]
  GI50: 0.01 µM
[6]; [43]
  CC50: 8.32 µM
[6]; read-out: pTGI (converted)
  TGI: 0.0891 µM
[7]
  GI50: 0.195 µM
[7]; [43]
  CC50: 32.4 µM
[7]; read-out: pTGI (converted)
  TGI: 7.08 µM
[8]
  GI50: 0.0174 µM
  LC50: > 100 µM
[9]
  GI50: 1.41 µM
[9]; [43]
  CC50: > 100 µM
[9]; read-out: pTGI (converted)
  TGI: 38 µM
[10]
  GI50: 0.417 µM
  LC50 (50% lethal concentration): 56.2 µM
[10]; read-out: pTGI (converted)
  TGI: 14.1 µM
[11]
  GI50: 1.17 µM
[11]; [43]
  CC50: > 100 µM
[11]; read-out: pTGI (converted)
  TGI: > 100 µM
[12]
  GI50: 0.178 µM
[12]; [43]
  CC50: > 100 µM
[12]; read-out: pTGI (converted)
  TGI: 32.4 µM
[13]
  EC50: 0.4 µM
[14]
  GI50: 0.0427 µM
[14]; [43]
  CC50: > 100 µM
[14]; read-out: pTGI (converted)
  TGI: 2.4 µM
[15]
  GI50: 1.51 µM
  LC50: > 100 µM
[15]; read-out: pTGI (converted)
  TGI: 24 µM
[16]
  GI50: 0.0891 µM
  LC50: > 100 µM
[16]; read-out: pTGI (converted)
  TGI: 10.5 µM
[17]
  GI50: 0.0102 µM
  LC50: 2.88 µM
[17]; read-out: pTGI (converted)
  TGI: 0.0537 µM
[18]
  GI50: 0.513 µM
  LC50: > 100 µM
[18]; read-out: pTGI (converted)
  TGI: 46.8 µM
[19]
  GI50: 0.0661 µM
  LC50: 51.3 µM
[19]; read-out: pTGI (converted)
  TGI: 1.78 µM
[20]
  GI50: 11.5 µM
  LC50: > 100 µM
[20]; read-out: pTGI (converted)
  TGI: 97.7 µM
[21]
  GI50: 0.214 µM
  LC50: 39.8 µM
[21]; read-out: pTGI (converted)
  TGI: 11.5 µM
[22]
  GI50: 0.363 µM
[22]; [43]
  CC50: > 100 µM
[22]; read-out: pTGI (converted)
  TGI: 28.8 µM
[23]
  GI50: 0.692 µM
  LC50: > 100 µM
[23]; read-out: pTGI (converted)
  TGI: 3.55 µM
[24]
  GI50: 0.851 µM
  LC50: 57.5 µM
[24]; read-out: pTGI (converted)
  TGI: 4.37 µM
[25]
  GI50: 0.813 µM
  LC50 (50% lethal concentration): 97.7 µM
[25]; read-out: pTGI (converted)
  TGI: 4.47 µM
[26]
  GI50: 0.24 µM
  LC50: 37.2 µM
[26]; read-out: pTGI (converted)
  TGI: 14.1 µM
[27]
  GI50: 0.158 µM
  LC50: 36.3 µM
[27]; read-out: pTGI (converted)
  TGI: 6.31 µM
[28]
  GI50: 0.148 µM
[28]; [43]
  CC50: > 100 µM
[28]; read-out: pTGI (converted)
  TGI: 18.6 µM
[29]
  GI50: 0.251 µM
[29]; [43]
  CC50: > 100 µM
[29]; read-out: pTGI (converted)
  TGI: 38.9 µM
[30]
  GI50: 0.0468 µM
[30]; [43]
  CC50: 74.1 µM
[30]; read-out: pTGI (converted)
  TGI: 2.4 µM
[31]
  GI50: 3.39 µM
  LC50: 64.6 µM
[31]; read-out: pTGI (converted)
  TGI: 21.9 µM
[32]
  GI50: 6.31 µM
  LC50: 74.1 µM
[32]; read-out: pTGI (converted)
  TGI: 25.1 µM
[33]
  GI50: 0.182 µM
  LC50: 26.3 µM
[33]; read-out: pTGI (converted)
  TGI: 2.88 µM
[34]
  GI50: 0.29 µM
[35]
  GI50: 0.0513 µM
  LC50: 13.8 µM
[35]; read-out: pTGI (converted)
  TGI: 0.603 µM
[36]
  GI50: 0.309 µM
[36]; [43]
  CC50: 43.7 µM
[36]; read-out: pTGI (converted)
  TGI: 15.8 µM
[37]
  GI50: 0.275 µM
  LC50: 28.8 µM
[37]; read-out: pTGI (converted)
  TGI: 5.25 µM
[38]
  GI50: 0.0631 µM
  LC50: 37.2 µM
[38]; read-out: pTGI (converted)
  TGI: 12.9 µM
[39]
  GI50: 10.7 µM
  LC50 (lethal concentration, 50% cell kill): 69.2 µM
[39]; read-out: pTGI (converted)
  TGI: 26.9 µM
[40]
  GI50: 0.933 µM
[40]; read-out: pTGI (converted)
  TGI: 28.8 µM
[41]
  GI50: 0.0708 µM
  LC50: > 100 µM
[41]; read-out: pTGI (converted)
  TGI: 17.8 µM
[42]
  GI50: 0.501 µM
  LC50: > 100 µM
[42]; read-out: pTGI (converted)
  TGI: 24 µM
